# Rows were chosen to be rich in hits. Some 2.9% of all compounds tested hit in one or more screens of this group.
# E-sel inducer: E-selectin induction on HUVECs; AID 686992; activation, % at 7.58 µM; HUVEC E-selectin immunofluorescence imaging; normalized: neutral wells 0, TNF-alpha wells 100; actives 0.37% (n = 260,000);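 active means mean E-selectin-positive cell signal at least 10% of the positive control, reached in at least 60% of replicates, without over 20% cell loss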
# Target sequence (P16581 whole entry, looked up): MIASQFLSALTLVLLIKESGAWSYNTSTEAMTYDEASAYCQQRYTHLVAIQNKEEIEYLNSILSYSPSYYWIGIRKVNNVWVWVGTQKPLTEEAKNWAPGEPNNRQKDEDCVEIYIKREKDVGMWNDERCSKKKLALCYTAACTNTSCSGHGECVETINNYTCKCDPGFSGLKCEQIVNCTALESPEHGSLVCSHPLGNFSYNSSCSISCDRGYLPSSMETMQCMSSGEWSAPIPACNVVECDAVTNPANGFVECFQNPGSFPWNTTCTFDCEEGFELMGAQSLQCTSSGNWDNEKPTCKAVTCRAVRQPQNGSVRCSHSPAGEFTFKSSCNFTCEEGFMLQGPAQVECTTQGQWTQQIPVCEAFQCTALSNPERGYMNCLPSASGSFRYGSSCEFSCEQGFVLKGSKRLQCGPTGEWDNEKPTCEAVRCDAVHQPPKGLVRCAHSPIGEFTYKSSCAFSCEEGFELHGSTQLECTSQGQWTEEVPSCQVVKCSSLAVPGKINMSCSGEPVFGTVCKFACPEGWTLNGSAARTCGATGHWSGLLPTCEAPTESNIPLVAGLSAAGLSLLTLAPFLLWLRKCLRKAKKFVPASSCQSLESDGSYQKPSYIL
#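 Assay system: HUVEC, human umbilical vein endothelial cells / Amount: 3,000 HUVEC/well / Controls: TNF-alpha positive control, DMSO neutral control / Compound dosing: single concentration / Medium: EGM-2 over gelatin coat / Evaluation: percent E-selectin-positive cells / Signal: immunofluorescence imaging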
# DENV2 CPE rescue: inhibitors of DENV2 cytopathic effect | actives 1.7% (n = 350,000) | AID 651640 | DENV2-infected cells, cytopathic effect rescue, plate reader | CPE inhibition, % at 9.99 µM; in the data active means CPE inhibition above about 20%, passing the limit was not always enough; tested in BHK-21 cells;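 further: 0% = median of neutral control wells and 100% = median of positive control wells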
# SIRT5 block: inhibitors of human sirtuin-5 desuccinylase | Q9NXA8 | inhibition, % at 15 µM | AID 652115 | Purified SirT5, succinyl-peptide AMC, trypsin-coupled fluorescence | actives 1.1% (n = 330,000); in the data active means inhibition above about 15%
# An asterisk follows results filed as active; / = no result given; ! = not active in a repeat.
SMILES,E-sel inducer,DENV2 CPE rescue,SIRT5 block
CCCC#Cc1ccc2c(c1)O[C@H](CN(C)S(=O)(=O)c1cccc(F)c1)[C@H](C)CN([C@@H](C)CO)S2(=O)=O,-2.1,-7.9,1.8
COc1ccc(/C=N\NC(=O)c2ccc(-c3ccccc3)cc2)c(OC)c1OC,-0.6,-6.5,-2.5
Cc1ccc(NC(=O)C(C)OC(=O)/C=C/c2ccccc2)cc1 (configuration not stated),/,6.1,-0.6
CC(C)(C)c1csc(NC(=O)CSC2=NCCS2)n1,0.2,-1.5,-4.1
O=C(c1cccc(F)c1)N1C[C@@H]2[C@H](c3ccccc31)[C@H](CO)N2C(=O)C1CCCCC1,-0.3,-14.2,2.6
COCC(=O)Nc1ccc2c(c1)OC[C@@H](C)NC[C@H](C)[C@@H](OC)CN(C)C2=O,0.0,8.6,-3.2
CSc1ccccc1C(=O)C1CCCN(S(=O)(=O)c2c(C)noc2C)C1 (configuration not stated),/,19.3,-7.0
O=C(Cc1cccc(NC(=O)C2CCCN(C(=O)C3CCCCC3)C2)c1)Nc1cccc(C(=O)N2CCOCC2)c1 (configuration not stated),1.0,10.5,-0.5
C[C@@H]1CN([C@@H](C)CO)C(=O)Cc2cc(NC(=O)Nc3ccccc3)ccc2O[C@H]1CN(C)S(=O)(=O)c1cn(C)cn1,0.1,6.6,-3.2
O=C(c1cccc(F)c1)N1CC2(C1)[C@H](c1ccccc1)[C@H](CO)N2C(=O)C1CC1,0.0,33.9*,0.5
C[C@@H]1CN([C@@H](C)CO)C(=O)c2cc(C#CCN(C)C)cnc2O[C@@H]1CN(C)C(=O)Cc1cccnc1,-2.4,6.3,2.0
COc1ccc(-c2sc3cc(OC)c(OC)cc3c2C#CCO)cc1,5.4,2.2,-1.3
O=C(O)c1ccc(NC(=O)c2cccc(S(=O)(=O)Nc3ccc(C(=O)O)cc3)c2)cc1,0.1,7.1,5.8
CC(=O)N1N=C(c2cccc(NS(C)(=O)=O)c2)CC1c1cccs1 (configuration not stated),/,-0.5,23.1*
CCCCn1c(N)c(N(CCOC)C(=O)CCCn2c(=O)oc3ccccc32)c(=O)[nH]c1=O,2.1,7.6,2.9
COc1cccc(C2(c3cccc(OC)c3)CC2C(=O)Nc2ccc(F)cc2)c1 (configuration not stated),-1.3,32.0*,-1.6
C[C@@H]1CN([C@H](C)CO)C(=O)Cc2cc(NC(=O)Nc3cccc4ccccc34)ccc2O[C@H]1CN(C)Cc1ccc2c(c1)OCO2,/,2.2,16.5*
O=C(Nc1ccnn1C1CCN(CC(O)CO)CC1)C1CCCC1 (configuration not stated),0.4,70.8*,-6.4
O=C(Nc1ccc(C(=O)N2CCN(c3ccncc3)CC2)cc1)c1ccc(Br)o1,-0.1,23.2*,0.9
CCC(=O)Nc1nonc1-c1nc2ccccc2n1CCC(C)C,/,/,-4.4
Cc1ccc(S(=O)(=O)N(C)C[C@H]2OCCCC[C@@H](C)Oc3ccc(NS(=O)(=O)c4ccc(Cl)cc4)cc3C(=O)N([C@@H](C)CO)C[C@H]2C)cc1,-0.1,-6.0,22.1*
C/C=C/c1ccc2c(c1)O[C@@H](CN(C)C(=O)c1ccncc1)[C@H](C)CN([C@@H](C)CO)S2(=O)=O,0.7,-8.4,-0.8
O=C(N[C@@H]1CC[C@H](CCNS(=O)(=O)c2ccccc2)O[C@@H]1CO)c1cnccn1,-0.5,11.0,-2.0
COc1ccc(NC(=O)Nc2ccc3c(c2)CC(=O)N([C@@H](C)CO)C[C@H](C)[C@H](CN(C)S(=O)(=O)c2ccc(OC)cc2)O3)cc1,0.1,3.2,-1.5
CO[C@H](CN(C)Cc1cc(F)ccc1F)[C@@H](C)CN([C@@H](C)CO)S(=O)(=O)c1ccc(F)cc1,-0.1,102.7*,5.3
SMILES,E-sel inducer,DENV2 CPE rescue,SIRT5 block
COc1ccc2sc(-c3ccc(SC)cc3)c(C#CC(C)(C)O)c2c1,0.9,-6.0,/
Cc1ccsc1/C=N/NC(=O)c1ccncc1,-0.1,1.3,3.6
Cc1ccc(S(=O)(=O)N2CCN(C(=O)c3ccccc3OCc3c(C)noc3C)CC2)cc1,-0.3,-1.8,0.2
C[C@H]1CN([C@@H](C)CO)C(=O)c2cc(Br)cnc2O[C@H]1CN(C)C(=O)c1ccccn1,0.1,-0.8,18.7*!
CSc1ccccc1NC(=O)CN1CCCCC1,/,17.8,-4.5
C[C@H](CO)N1C[C@H](C)[C@H](CN(C)C(=O)Cc2ccccc2)Oc2cc(C3=CCCCC3)ccc2S1(=O)=O,0.7,-0.3,15.4*

# Source: PubChem (Broad Institute)
